These results are taken from ChEMBL document CHEMBL3232832, “Derivatives of dibenzothiophene for positron emission tomography imaging of α7-nicotinic acetylcholine receptors” (J Med Chem, 2013).

One data set relates to Hippocampus. The data set can be described thus: Drug uptake in CD-1 mouse hippocampus at 70 uCi, iv administered 10 mins post spiperone challenge measured after 90 mins. The format is ADME, organism-based. As to conditions: in vivo, 1.5 h; call rule not given here. An outline of the steps:
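Male CD-1 mice, n=3. Drug at 2 mg/kg s.c. in saline:DMSO 5:1, with vehicle controls. [18F] radiotracer (70 µCi, SA ~14000 mCi/µmol) given i.v. 10 min later. Regions harvested 90 min after tracer, gamma counted, expressed as %ID/g. Compared by single-factor ANOVA.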

Another data set has as its system Nucleic Acid. Nature of the data set: Ratio of drug uptake from superior and inferior colliculus to cerebellum in CD-1 mouse after 90 mins. In kind it is ADME, nucleic-acid assay. As to conditions: 1.5 h. An outline of the steps:
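CD-1 mouse baseline biodistribution after i.v. [18F]radioligand (70 µCi, 8000–12000 mCi/µmol, in 0.2 mL saline), three mice per time point to 90 min. Regional gamma-counting gave %ID/g, and each region was expressed as a ratio to cerebellum.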

The nature of data set [1]: Drug uptake in CD-1 mouse superior and inferior colliculus at 70 uCi, iv after 90 mins in presence of nicotine. As to conditions: in vivo, 1.5 h. In kind it is ADME, organism-based.
The nature of data set [2]: Drug uptake in CD-1 mouse superior and inferior colliculus at 70 uCi, iv administered 10 mins post SCH23390 challenge measured after 90 mins. The format is ADME, organism-based. As to conditions: in vivo, 1.5 h. An outline of the steps:
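Male CD-1 mice (25–30 g). […] Brains removed 90 min later and dissected on ice. Regions weighed and gamma-counted against injectate standards. Result as %ID/g, mean ± SD, n=3; ANOVA versus controls.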

With `O=S1(=O)c2cc(N3CCN4CCC3CC4)ccc2-c2cccc([18F])c21`, the Drug uptake result is on record as “Active” in the data set with Hippocampus, “Not Active” in data set [1] and “Active” in data set [2]. Further, the Ratio with Nucleic Acid stood at 8.
